Measurements reported in ChEMBL document CHEMBL4613274, “Chimeric Peptidomimetics of SOCS 3 Able to Interact with JAK2 as Anti-inflammatory Compounds” (ACS Med Chem Lett, 2020).
The source made the active and inactive calls. No cut-off for these calls is given here. Square brackets hold non-standard residues; d marks the D form. Peptide text beside a SMILES is read from it. βAla = NCCC(=O)O

Key:
RAW264.7 [1] = assay: Antioxidant activity against mouse RAW264.7 cells assessed as reduction in IFNgamma and IL6-induced mRNA expression of Nox2 at […] pretreated for 90 mind followed by IFNgamma and IL6 stimulation for 1 hr by Trizol reagent based RT-PCR analysis; type: functional, cell-based
Method in brief: (§1)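 RAW264.7 murine macrophage-like cells; peptides (conjugated to HIV Tat 48–60 for cell entry) or Ala/Arg negative-control peptide at 12.5 μM, then IFNγ+IL-6 stimulation 1 h. Cxcl10, Ccl5 and Nox2 mRNA quantified by real-time PCR.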

RAW264.7 [2] = assay: Antiinflammatory activity against mouse RAW264.7 cells assessed as reduction in IFNgamma and IL6-induced mRNA expression of Cxcl10 at […] pretreated for 90 mind followed by IFNgamma and IL6 stimulation for 1 hr by Trizol reagent based RT-PCR analysis; type: functional, cell-based; method in brief: as §1
[3] = Stability of compound in FBS assessed as residual concentration at 80 uM incubated for 2 hrs by RP-HPLC analysis; type: physicochemical; details: cattle, fetal bovine serum (FBS); read-out: Stability
Method in brief: (§2)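 Pure peptides incubated in fetal bovine serum; decrease of chromatographic peak area followed over time, expressed as area percentage remaining.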

[4] = biological target: Signal transducer and activator of transcription 3 (Mus musculus) (UniProt P42227); assay: Inhibition of IFNgamma and IL6 induced STAT3 activation in mouse VSMC cells assessed as decrease in STAT3 phosphorylation at 5 uM pretreated for 90 mins using TAMRA-conjugated peptide followed by IFNgamma and IL6 stimulation for 1 hr by DAPI staining based immunofluorescence assay relative to control; type: cell-based
Method in brief: (§3)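 Primary mouse VSMCs stimulated with IFNγ+IL-6 with or without TAMRA-labeled peptide 5 μM; immunofluorescence for phospho-STAT3 with DAPI nuclear counterstain, confocal imaging. P-STAT3 fluorescence intensity given as percentage, mean ± SEM, n = 3 independent experiments.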

RAW264.7 [5] = assay: Antiinflammatory activity against mouse RAW264.7 cells assessed as reduction in IFNgamma and IL6-induced mRNA expression of Ccl5 at […] pretreated for 90 mind followed by IFNgamma and IL6 stimulation for 1 hr by Trizol reagent based RT-PCR analysis; type: functional, cell-based; method in brief: as §1
[6] = Drug distribution in cytoplasm of mouse VSMC measured after 2 hrs by confocal microscopy; type: ADME, subcellular; details: in vitro
Method in brief: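 Primary murine vascular smooth muscle cells exposed to fluorescent (TAMRA-labeled), Tat 48–60-conjugated peptides; uptake and subcellular distribution imaged by confocal microscopy after 2 h.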

[7] = biological target: Signal transducer and activator of transcription 3 (Mus musculus) (UniProt P42227); assay: Inhibition of IFNgamma and IL6 induced STAT3 nuclear translocation in mouse VSMC cells at 5 uM pretreated for 90 mins using TAMRA-conjugated peptide followed by IFNgamma and IL6 stimulation for 1 hr by DAPI staining based immunofluorescence assay relative to control; type: cell-based; method in brief: as §3
[8] = biological target: Tyrosine-protein kinase JAK2 (Homo sapiens, UniProt O60674); assay: Binding affinity to human N-terminal His-tagged JAK2 catalytic domain (826 to 1132 end residues) at 25 degree C by microscale thermophoresis assay
Method in brief: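 JAK2 catalytic domain binding by microscale thermophoresis; labeled target with 1:1 serial dilutions of peptide (14–16 samples) from stocks of ~404–409 μM in labeling buffer pH 7.5. Temperature-induced fluorescence change plotted versus peptide concentration; KD from fitting of binding isotherm.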

[9] = Stability of compound in FBS assessed as decrease in chromatographic peak at 80 uM incubated up to 4 hrs by RP-HPLC analysis; type: physicochemical; details: cattle; method in brief: as §2
[10] = Stability of compound in FBS assessed as drug degradation at 80 uM incubated for 2 hrs by RP-HPLC analysis; type: physicochemical; details: cattle, fetal bovine serum (FBS); read-out: Drug degradation; method in brief: as §2

Sequence of Tyrosine-protein kinase JAK2 (O60674 whole entry, the tested form may be a part): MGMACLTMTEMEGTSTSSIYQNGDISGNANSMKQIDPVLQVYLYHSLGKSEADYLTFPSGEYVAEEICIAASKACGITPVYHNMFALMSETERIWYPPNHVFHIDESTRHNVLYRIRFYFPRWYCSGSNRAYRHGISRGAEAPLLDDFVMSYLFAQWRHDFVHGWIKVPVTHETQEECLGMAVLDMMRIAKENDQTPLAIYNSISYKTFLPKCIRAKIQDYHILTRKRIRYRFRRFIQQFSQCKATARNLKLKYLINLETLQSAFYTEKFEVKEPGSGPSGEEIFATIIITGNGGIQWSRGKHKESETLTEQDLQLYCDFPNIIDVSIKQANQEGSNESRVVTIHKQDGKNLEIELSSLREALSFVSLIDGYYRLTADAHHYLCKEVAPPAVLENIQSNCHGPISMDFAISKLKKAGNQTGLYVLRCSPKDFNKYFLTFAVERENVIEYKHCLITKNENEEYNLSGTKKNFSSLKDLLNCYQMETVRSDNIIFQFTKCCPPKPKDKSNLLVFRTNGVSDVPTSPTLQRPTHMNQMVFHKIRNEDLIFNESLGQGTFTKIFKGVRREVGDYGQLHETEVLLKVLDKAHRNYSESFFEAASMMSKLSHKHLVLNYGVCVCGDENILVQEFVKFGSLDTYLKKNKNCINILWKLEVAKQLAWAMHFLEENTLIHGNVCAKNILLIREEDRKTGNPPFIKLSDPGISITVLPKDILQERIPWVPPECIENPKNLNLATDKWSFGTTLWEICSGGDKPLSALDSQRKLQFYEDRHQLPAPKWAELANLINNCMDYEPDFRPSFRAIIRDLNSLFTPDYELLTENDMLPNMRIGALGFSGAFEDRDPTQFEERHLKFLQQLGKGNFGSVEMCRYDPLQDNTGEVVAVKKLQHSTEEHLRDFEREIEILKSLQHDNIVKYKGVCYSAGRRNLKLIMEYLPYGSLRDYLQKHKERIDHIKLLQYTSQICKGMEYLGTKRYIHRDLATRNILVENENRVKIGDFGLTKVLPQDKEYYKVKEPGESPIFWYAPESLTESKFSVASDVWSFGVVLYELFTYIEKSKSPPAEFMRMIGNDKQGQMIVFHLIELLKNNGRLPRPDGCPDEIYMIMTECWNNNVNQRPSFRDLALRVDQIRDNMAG
Sequence of Signal transducer and activator of transcription 3 (Mus musculus) (P42227 whole entry, the tested form may be a part): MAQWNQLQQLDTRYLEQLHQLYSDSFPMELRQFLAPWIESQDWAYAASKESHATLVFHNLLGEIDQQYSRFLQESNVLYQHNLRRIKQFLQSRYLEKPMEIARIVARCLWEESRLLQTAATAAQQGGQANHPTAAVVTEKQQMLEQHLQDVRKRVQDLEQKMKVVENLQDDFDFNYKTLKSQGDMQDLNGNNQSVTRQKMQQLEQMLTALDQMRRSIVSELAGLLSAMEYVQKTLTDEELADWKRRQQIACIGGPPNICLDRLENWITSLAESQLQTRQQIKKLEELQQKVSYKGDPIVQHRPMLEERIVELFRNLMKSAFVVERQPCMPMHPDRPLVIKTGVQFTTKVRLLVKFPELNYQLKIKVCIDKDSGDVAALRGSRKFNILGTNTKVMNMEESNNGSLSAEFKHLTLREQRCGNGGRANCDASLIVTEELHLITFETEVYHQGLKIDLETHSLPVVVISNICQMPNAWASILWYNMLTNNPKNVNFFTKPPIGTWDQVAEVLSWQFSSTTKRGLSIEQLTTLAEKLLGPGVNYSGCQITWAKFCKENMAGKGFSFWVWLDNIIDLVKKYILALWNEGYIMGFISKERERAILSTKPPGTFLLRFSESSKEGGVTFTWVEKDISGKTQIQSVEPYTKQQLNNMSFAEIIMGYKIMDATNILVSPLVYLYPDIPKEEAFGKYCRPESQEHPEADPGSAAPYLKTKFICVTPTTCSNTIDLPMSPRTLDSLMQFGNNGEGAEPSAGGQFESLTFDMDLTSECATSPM

remaining at 2 h, 80 µM [3]	inhibition [4]	Drug uptake [6]	inhibition [7]	Activity [8]	Kd [8]	Stability [9]	metabolised at 2 h, 80 µM [10]	Molecule	Activity (RAW264.7 [1])	Activity (RAW264.7 [2])	Activity (RAW264.7 [5])
70%	65%	Active	Active	Dose-dependent effect	11 µM	Stable		CC(=O)N[C@@H](CCCCN)C(=O)NCCC(=O)N[C@@H](Cc1ccccc1)C(=O)N[C@@H](CO)C(=O)N[C@@H](CO)C(=O)N[C@@H](CCCCN)C(=O)N[C@@H](CO)C(=O)N[C@@H](CCC(=O)O)C(=O)N[C@@H](Cc1ccc(O)cc1)C(=O)N[C@@H](CCC(N)=O)C(=O)N[C@@H](CC(C)C)C(=O)NCCC(=O)NCCC(=O)N[C@@H](Cc1ccccc1)C(=O)N[C@@H](Cc1ccc(O)cc1)C(=O)N[C@@H](Cc1c[nH]c2ccccc12)C(=O)N[C@@H](CO)C(=O)N[C@@H](C)C(=O)N[C@H](C(=O)N[C@H](C(N)=O)[C@@H](C)O)C(C)C (Ac-K[βAla]FSSKSEYQL[βAla][βAla]FYWSAVT-NH2)	Active	Active	Active
				Dose-dependent effect		Stable	100%	Ac-FSSKSEYQLVVNAVRKLQESGFYWSAVT-NH2			
				Dose-dependent effect		Stable		Ac-VVNAVRKLQESGFYWSAVT-NH2			

Further lines, the molecule ahead of its results:

Molecule	remaining at 2 h, 80 µM [3]	inhibition [4]	Drug uptake [6]	inhibition [7]	Activity [8]	Kd [8]	Stability [9]	metabolised at 2 h, 80 µM [10]	Activity (RAW264.7 [1])	Activity (RAW264.7 [2])	Activity (RAW264.7 [5])
CC(=O)N[C@@H](CC(C)C)C(=O)N[C@@H](CCCCN)C(=O)N[C@H](C(=O)N[C@@H](Cc1ccccc1)C(=O)N[C@@H](CO)C(=O)N[C@@H](CO)C(=O)N[C@@H](CCCCN)C(=O)N[C@@H](CO)C(=O)N[C@@H](CCC(=O)O)C(=O)N[C@@H](Cc1ccc(O)cc1)C(=O)N[C@@H](CCC(N)=O)C(=O)N[C@@H](CC(C)C)C(=O)N[C@H](C(=O)N[C@H](C(=O)N[C@@H](CC(N)=O)C(=O)N[C@@H](C)C(=O)N[C@H](C(=O)N[C@@H](CCCNC(=N)N)C(=O)N[C@@H](CCCCN)C(=O)N[C@@H](CC(C)C)C(=O)N[C@@H](CCC(N)=O)C(=O)N[C@@H](CCC(=O)O)C(=O)N[C@@H](CO)C(=O)NCC(N)=O)C(C)C)C(C)C)C(C)C)[C@@H](C)O	40%	65%	Active	Active					Active	Active	Active
Ac-AAARAAARAAARAAARAAARAAAA-NH2				inactive					inactive	inactive	inactive
